Published values of several laboratories.
CYP3A7: Cytochrome P450 3A7 (CYP3A7, Homo sapiens, UniProt P24462)

The IC50 of C=C(C)[C@@]1(O)[C@H](OC(=O)/C=C/C=C/CCCCC)[C@@H]2[C@@H]3O[C@]3(CO)[C@@H](O)[C@]3(O)C(=O)C(C)=C[C@H]3[C@@]2(O)[C@H](C)[C@H]1OC(=O)/C=C/c1ccccc1 is reported as greater than 0.034 µM (MT4; cell growth or viability, ATP luminescence; 96 h).
With CCCCCC/C=C/CC(=O)O[C@@]12[C@H](OC(=O)c3ccccc3)[C@@H](C)[C@@]3(O)[C@@H](C=C(CO)C[C@]4(O)C(=O)C(C)=C[C@@H]34)[C@@H]1C2(C)C the CC50 was greater than 7 µM (MT4; cell growth or viability, ATP luminescence).
For N=c1c2c(-c3ccccc3)c(-c3ccccc3)n(Cc3ccccc3)c2ncn1[C@H]1CC[C@H](O)CC1, the compound remaining was 103% (metabolic stability; CD-1 mouse, hepatocytes; 1 µM, 4 h).
The CC50 of CCCC/C=C/C=C/CC(=O)O[C@@]12[C@H](OC(=O)c3ccccc3)[C@@H](C)[C@]3(O)[C@@H]4C=C(C)C(=O)[C@@]4(O)[C@H](O)C(CO)=C[C@H]3[C@@H]1C2(C)C is reported as greater than 7 µM (MT4; cell growth or viability, ATP luminescence).
The compound remaining of CC[C@H](C)[C@H]1C(=O)N2CCC[C@H]2C(=O)O[C@H](C(C)(C)C)C[C@@H](C)C[C@H](O)CC2=N[C@@H](CCC(=O)N[C@@H](Cc3ccc(OC)cc3)C(=O)N(C)[C@@H](C)C(=O)N1C)CS2 is reported as 100% (metabolic stability; female CD-1 mouse, liver microsomes; 1 µM, 0 h, pH 7.4).
The IC50 of C=C(C)[C@@]1(O)[C@H](OC(=O)/C=C/C=C/C=C/CCC)[C@@H]2[C@@H]3O[C@]3(CO)[C@@H](O)[C@]3(O)C(=O)C(C)=C[C@H]3[C@@]2(O)[C@H](C)[C@H]1OC(=O)/C=C/c1ccc(O)c(OC)c1 is reported as greater than 0.034 µM (MT4; cell growth or viability, ATP luminescence; 96 h).
For CC[C@H](C)[C@H]1C(=O)N2CCC[C@H]2C(=O)O[C@H](C(C)(C)C)C[C@@H](C)C[C@H](O)C(C)(C)C2=N[C@@H](CCC(=O)N[C@@H](Cc3ccc(OC)cc3)C(=O)N(C)[C@@H](C)C(=O)N1C)CS2, the compound remaining was 100% (metabolic stability; female CD-1 mouse, liver microsomes; 1 µM, 0 h, pH 7.4).
The inhibition of O=C(O)C(F)(F)C(F)(F)C(F)(F)C(F)(F)C(F)(F)C(F)(F)C(F)(F)F is reported as 35.8% (CYP3A7; enzyme activity, inhibitor; 100 µM, pH 7.4).
For C=C(C)[C@@]12O[C@@]3(/C=C/C=C/CCCCC)O[C@@H]1[C@@H]1[C@@H]4O[C@]4(CO)[C@@H](O)[C@]4(O)C(=O)C(C)=C[C@H]4[C@@]1(O3)[C@H](C)[C@H]2OC(=O)/C=C/c1ccc(O)cc1, the IC50 was greater than 0.034 µM (MT4; cell growth or viability, ATP luminescence; 96 h).
The CC50 of COC(=O)N[C@H](C(=O)NN(CC[C@@]1(Cc2ccccc2)C(=O)N([C@H]2c3ccccc3C[C@H]2O)C[C@@H]1O)Cc1ccc(-c2ccncc2)cc1)C(C)(C)C is reported as greater than 50 µM (MT4; cell growth or viability, XTT; 5 days).
For C=C(C)[C@@]12O[C@@]3(/C=C/C=C/C=C/CCC)O[C@@H]1[C@@H]1[C@@H]4O[C@]4(CO)[C@@H](O)[C@]4(O)C(=O)C(C)=C[C@H]4[C@@]1(O3)[C@H](C)[C@H]2OC(=O)/C=C/c1ccc(O)c(OC)c1, the IC50 was greater than 0.034 µM (MT4; cell growth or viability, ATP luminescence; 96 h).
COC(=O)N[C@H](C(=O)NN(CC[C@@]1(Cc2ccccc2)C(=O)N([C@H]2c3ccccc3C[C@H]2O[Si](C)(C)C(C)(C)C)C[C@@H]1O[Si](C)(C)C(C)(C)C)Cc1ccc(Br)cc1)C(C)(C)C has a CC50 of greater than 50 µM (MT4; cell growth or viability, XTT; 5 days).
O=S(=O)(O)C(F)(F)C(F)(F)C(F)(F)C(F)(F)C(F)(F)C(F)(F)F has an inhibition of 29.1% (CYP3A7; enzyme activity, inhibitor; 10 µM, pH 7.4).
